# ASAP1 GAP inh – ASAP1 ArfGAP inhibition; Q9ULH1; ASAP1-stimulated ARF1 GTP hydrolysis, GDP FP detection; inhibition, % at 16.5 µM; hit rate 0.19% among 360,000; in the data active = inhibition above about 25%;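 note: 0% = vehicle with enzyme and substrate and 100% = no enzyme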
# PAFAH1B3 FP inh – inhibitors of human PAFAH1B3 | AID 492972 | hit rate 0.28% among 340,000 | Q15102 | inhibition, % at 3.39 µM | recombinant PAFAH1B3, FP-rhodamine probe, fluorescence polarization;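 active = inhibition above the screen-wide average of all tested compounds plus 3 SD, cut at about 25% in these data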;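 note: 0% = enzyme with DMSO only and 100% = wells lacking PAFAH1B3 protein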
# PAFAH1B2 inh – inhibitors of human PAFAH1B2; P68402; recombinant PAFAH1B2, FP-rhodamine activity probe, fluorescence polarization; inhibition, % at 3.39 µM; hit rate 1.2% among 340,000; AID 492953;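 active = inhibition above the mean of all tested compounds plus 3 SD, cut at about 24% in these data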;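 note: 0% = enzyme with DMSO and 100% = wells lacking PAFAH1B2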
# ARFGAP1 inhibitor – inhibitors of rat ARFGAP1 | Q62848 | Arfgap1-stimulated ARF1 GTP hydrolysis, GDP FP detection | inhibition, % at 16.5 µM | hit rate 0.26% among 360,000 | AID 651572;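 active = inhibition above a per-plate limit, mean inhibition of low control wells plus 3 SD, cut at about 25% in these data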;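 note: 0% = DMSO wells with enzyme and 100% = wells lacking Arfgap1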
# Target sequence (Q62848 1-136 limits assumed): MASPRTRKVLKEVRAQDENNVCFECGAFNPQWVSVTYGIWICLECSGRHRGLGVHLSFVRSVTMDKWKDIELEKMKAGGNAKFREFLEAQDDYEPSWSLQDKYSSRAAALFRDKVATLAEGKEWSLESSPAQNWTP
#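 Material: rat Arfgap1 catalytic domain, aa 1-136; also added: human ARF1(Δ1-17)-GTP substrate; compound dosing: one concentration, 16.5 µM, DMSO 1.26%; incubation: GTP hydrolysis reaction 2 h at 25 °C; measured by: Tracer-displacement fluorescence polarization with EDTA stop, 620/688 nm; evaluation: % inhibition from polarization; repeats: one replicate per compound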
# PAFAH2 inh – inhibitors of human PAFAH2. inhibition, % at 3.39 µM. Q99487. recombinant PAFAH2, FP-rhodamine activity probe, fluorescence polarization. hit rate 0.99% among 340,000;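 active = inhibition above the mean over all tested compounds plus 3 SD, cut at about 30% in these data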;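 note: inhibitors block probe labeling of enzyme so polarization drops; 0% = enzyme with DMSO and 100% = wells lacking PAFAH2 protein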
# pPAFAH FP inh – pPAFAH (human) enzyme inhibition; recombinant pPAFAH, FP-rhodamine probe fluorescence polarization; inhibition, % at 3.39 µM; hit rate 1.5% among 330,000;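 active = inhibition above the mean inhibition across the screen plus 3 SD, cut at about 25% in these data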;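 note: inhibitors block binding of the rhodamine activity-based probe so polarization drops; 0% = enzyme with DMSO and 100% = wells lacking pPAFAH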
# Target sequence (Q13093 whole entry, looked up): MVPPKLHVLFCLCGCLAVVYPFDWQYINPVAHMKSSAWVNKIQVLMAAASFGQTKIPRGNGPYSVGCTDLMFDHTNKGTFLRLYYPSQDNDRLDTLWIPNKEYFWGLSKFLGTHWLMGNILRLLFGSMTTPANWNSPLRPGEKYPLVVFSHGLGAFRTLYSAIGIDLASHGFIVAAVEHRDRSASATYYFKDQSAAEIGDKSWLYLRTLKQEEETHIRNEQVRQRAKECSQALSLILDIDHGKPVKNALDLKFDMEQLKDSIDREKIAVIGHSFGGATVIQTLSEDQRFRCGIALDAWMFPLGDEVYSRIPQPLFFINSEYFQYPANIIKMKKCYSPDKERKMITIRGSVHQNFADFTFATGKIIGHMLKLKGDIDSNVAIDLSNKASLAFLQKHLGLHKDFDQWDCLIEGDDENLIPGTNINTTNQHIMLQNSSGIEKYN
# PAFAH2 FP conf – PAFAH2 (human) inhibition, confirmed; AID 493030; shares compounds with PAFAH2 inh; hit rate 65% among 2,300; inhibition, % at 3.39 µM; recombinant PAFAH2, FP-rhodamine activity probe, fluorescence polarization;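 active = mean inhibition over three repeats above a set limit taken from the earlier primary screen, cut at about 30% in these data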;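 note: inhibitor blocks binding of rhodamine activity probe so polarization falls; 0% = enzyme with DMSO and 100% = wells lacking PAFAH2 protein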
# Numbers without * were called inactive; / = no result given. Shown are actives, neighbours in structure and some others; about 2.7% of the full set was active somewhere.
SMILES,ASAP1 GAP inh,PAFAH1B3 FP inh,PAFAH1B2 inh,ARFGAP1 inhibitor,PAFAH2 inh,pPAFAH FP inh,PAFAH2 FP conf
O=C1C(C=Nc2ccccc2O)=C(O)c2ccccc21,2,-8,2,12,10,2,/
O=C(Cc1ccc(-c2ccccc2)cc1)Nc1ncccc1O,1,1,2,8,32*,21,24
O=C(O)CC(NNC(=O)c1ccccc1)C(=O)Nc1cccc([N+](=O)[O-])c1 (stereo not drawn),7,5,-7,8,-2,5,/
CC(C)C1N(C(=O)N2CCOCC2)CCN1S(=O)(=O)c1ccccc1 (stereo not drawn),1,12,3,7,6,3,/
O=c1[nH]cc(-c2ccc(Br)cc2)n1Cc1ccccc1,-4,10,15,6,3,4,/
Cc1ccc(NC(=O)CSCC(=O)Nc2ccccc2N2CCCC2)cc1,7,3,15,1,3,2,/
O=C(NC(=S)Nc1cc(S(=O)(=O)N2CCOCC2)ccc1O)c1ccco1,-8,12,4,4,44*,7,32*
O=[N+]([O-])c1cccc(C(=Nc2cccc(Cl)c2)NO)c1,-2,10,5,-5,2,0,/
CCC(=O)NC(c1ccc(C)cc1)c1cc(Cl)c2cccnc2c1O (stereo not drawn),/,16,3,/,5,20,/
Cc1ccc(NC(=O)COC(=O)c2ccco2)cc1S(=O)(=O)N1CCOCC1,5,-3,2,4,66*,-6,60*
CCOC(=O)C1=CCN(S(=O)(=O)c2ccc(Cl)cc2)C1c1ccc(Cl)c(Cl)c1 (stereo not drawn),-10,/,/,-1,/,/,/
CCOc1cc(C(=O)OCC(=O)Nc2ccc(Cl)cn2)ccc1OCC(=O)N1CCOCC1,11,3,2,-10,83*,22,71*
COc1ccc(-c2cc(C(=O)Nc3cc(C)on3)no2)cc1OC,-3,10,1,-2,62*,-1,-3
CCOC(=O)C1=CCN(S(=O)(=O)c2cccc(Cl)c2)C1c1cccc(Br)c1 (stereo not drawn),7,/,/,-3,/,/,/
COc1cccc(/C=C/C(=O)OCC(=O)Nc2cccc(S(=O)(=O)N3CCOCC3)c2)c1OC,-13,-2,1,12,59*,3,58*
Cc1cc(C(=O)O)c(C)n1-c1ccccc1,9,9,5,7,0,3,/
O=C(COC(=O)c1ccc2c(c1)OCCO2)NC1CCCCC1,0,-3,-2,4,87*,8,77*
CC(C)c1cc(Cn2c3ccccc3c(=O)n2C(C)Cn2cc(CCCC#N)nn2)on1 (stereo not drawn),8,/,/,5,/,/,/
COc1ccccc1C/C(N)=N/OC(=O)c1ccc2c(c1)OCO2,-3,1,3,-5,77*,0,79*
CCCN(C(=O)C1CC(=O)N(c2ccccc2C(C)CC)C1)C1CCS(=O)(=O)C1 (stereo not drawn),-2,-1,2,0,-3,2,/
CC1(C)CC(=NOC(=O)c2ccccc2)CC(C)(C)N1O,-12,8,6,-3,33*,3,32*
CCCc1cc(=O)n2[nH]c(Cc3ccccc3)nc2n1,7,12,11,3,31*,8,16
O=C(Nc1ncccn1)c1ccc([N+](=O)[O-])o1,-1,8,8,8,78*,9,67*
COc1ccc(-n2cc(-c3ccccc3)c3c(=O)[nH]cnc32)cc1,9,-8,2,0,8,18,/
Cc1ccc(S(=O)(=O)N(C)C)cc1NC(=O)COC(=O)C1=COCCO1,3,4,1,-14,27,-4,/
SMILES,ASAP1 GAP inh,PAFAH1B3 FP inh,PAFAH1B2 inh,ARFGAP1 inhibitor,PAFAH2 inh,pPAFAH FP inh,PAFAH2 FP conf
CC1CCN(C(=O)COC(=O)c2ccccc2NCCO)CC1,0,/,/,-4,/,/,/
CCCCOCC1CN(CCCC)S(=O)(=O)c2c(Oc3ccc(OC)cc3)cccc2O1 (stereo not drawn),4,/,/,7,/,/,/
O=C(OCC(=O)N1CCc2ccccc21)C1=COCCO1,5,7,4,13,30*,8,19
COc1ccc(OC)c(CCNC(=O)CN2C(=O)CCSc3ccccc32)c1,7,17,16,-8,36*,2,-7
O=C(COC(=O)C1CC2C=CC1C2)Nc1cccc(S(=O)(=O)N2CCCCC2)c1 (stereo not drawn),-6,-2,6,-1,53*,7,41*
Cc1ccc(NC(=O)COC(=O)c2ccc(C)c(S(=O)(=O)N3CCOCC3)c2)cc1,5,8,5,1,71*,/,71*
COc1ccc(-n2nc(N)c3c(=O)oc(N(C)C)nc32)cc1,-3,1,2,-3,54*,18,45*
COc1ccc(C(=O)OCC(=O)NCC2CCCO2)cc1S(=O)(=O)N1CCCc2ccccc21 (stereo not drawn),-13,-2,6,-4,34*,10,27
CCC(=O)Nc1ccc(C(=O)OCC(=O)c2cccs2)cc1,4,0,1,-1,34*,-4,32*
Cc1ccc(C(=O)NCc2ccco2)cc1[N+](=O)[O-],-6,1,0,-3,7,2,/
O=C(COC(=O)c1ccc(=O)[nH]c1)Nc1cccc(S(=O)(=O)N2CCOCC2)c1,-3,-3,-3,-1,66*,0,48*
CN(C)CCCN1c2ccccc2Sc2ccc(Cl)cc21,2,4,2,2,-1,2,/
COc1cc(C(=O)OCC(=O)N2CCCCC2C)ccc1OCc1c(C)noc1C (stereo not drawn),-11,1,2,20,32*,5,13
COC(=O)C1=C(C)N(Cc2cccc(C(F)(F)F)c2)C(=NCC2CC2)NC1c1cccc(Cl)c1 (stereo not drawn),-2,/,/,-3,/,/,/
CC(C)C[C@@H]1COc2cc(N3CCOCC3)ccc2S(=O)(=O)N1,0,/,/,6,/,/,/
O=C(Cn1nc2ccccc2n1)N/N=C/c1cc(Cl)cc([N+](=O)[O-])c1O,-6,3,9,2,30*,/,15
COc1cccc(/C=C/C(=O)OCC(=O)Nc2cccc(S(=O)(=O)NC3=NCCCCC3)c2)c1,-3,8,5,-5,50*,-1,42*
O=C(COC(=O)c1ccc2c(c1)OCCO2)Nc1cc(S(=O)(=O)N2CCOCC2)ccc1Cl,-10,3,2,5,64*,4,44*
Cc1ccc(-n2ncc(C(=O)N3CCc4ccccc4C3)c2NC(=O)c2ccco2)cc1C,1,-5,10,-2,35*,7,7
Nc1ccn([C@@H]2O[C@H](C(=O)N[C@H](Cc3ccccc3)C(=O)N[C@H]3CCCCNC3=O)[C@@H](O)[C@H]2O)c(=O)n1,-6,/,/,12,/,/,/

# Assay outcomes from PubChem.
